Compounds with a hit are over-represented: about 1.4% of the library has one in this group of screens.
GSIS activator = GLuc luminescence reporter in INS-1E cells, primary screen for activators of glucose-dependent secretion of insulin; INS-1E GLuc reporter insulin secretion, 2-3 h; activation, % at 16.6 µM; 370,000 tested, 0.61% active; AID 743287;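 active = lowest replicate activation of at least 40%, so every replicate reaches that level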;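 also: 0% = median of neutral control wells and 100% = median of IBMX positive control wells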
PDI turbidity = blocks human protein disulfide isomerase activity; P07237; PDI insulin aggregation turbidity, A650, 90 min; inhibition, % at 10 µM; 350,000 tested, 0.052% active;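 active = mean inhibition across replicates of 30% or more, whatever share of single replicates reach that level; inconclusive = mean inhibition below 30% while every single replicate reaches 30%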
Target sequence (P07237 whole entry, looked up): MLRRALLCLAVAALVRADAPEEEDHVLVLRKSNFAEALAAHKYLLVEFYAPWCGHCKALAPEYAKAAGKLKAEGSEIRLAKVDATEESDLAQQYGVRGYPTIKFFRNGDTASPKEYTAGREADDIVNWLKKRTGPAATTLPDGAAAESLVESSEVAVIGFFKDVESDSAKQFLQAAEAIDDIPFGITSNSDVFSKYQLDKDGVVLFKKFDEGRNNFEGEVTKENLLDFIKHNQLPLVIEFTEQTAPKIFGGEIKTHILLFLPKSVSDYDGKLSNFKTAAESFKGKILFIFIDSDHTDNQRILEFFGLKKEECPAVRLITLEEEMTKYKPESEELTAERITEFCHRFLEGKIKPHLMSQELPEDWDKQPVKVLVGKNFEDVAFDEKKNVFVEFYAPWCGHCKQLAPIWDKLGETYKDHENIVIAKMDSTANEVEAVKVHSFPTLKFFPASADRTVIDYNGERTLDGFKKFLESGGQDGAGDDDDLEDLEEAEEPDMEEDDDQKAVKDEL
Env fusion inh = blocks HIV Env-driven cell-cell fusion. 360,000 tested, 1.1% active. inhibition, % at 12.3 µM. HeLa-JRFL Env/CEM21 cell fusion, luciferase. AID 651610;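 active = mean replicate inhibition score of at least 50 and every replicate individually at or above 50; inconclusive = only one of the two criteria met; inactive = mean below 50 and not all replicates reaching 50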;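 also: 0% = plate neutral controls and 100% = maraviroc near 300 nM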
ERp5 inh = ERp5 (human) disulfide isomerase inhibition. 350,000 tested, 0.05% active. inhibition, % at 9.99 µM. AID 651711. ERp5 insulin aggregation, absorbance 650 nm, 90 min. Q15084;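 active = mean replicate inhibition above about 25%, with every replicate also reaching it, limit read from the data, passing the limit was not always enough; inconclusive = only one of those two criteria met; inactive = neither criterion met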
FN deposition inh = fibronectin deposition inhibition | AH1F fibroblasts, Alexa488-fibronectin deposition fluorescence, overnight | inhibition, % at 12.6 µM | 350,000 tested, 0.086% active | AID 743247;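 active = mean inhibition across replicates of 30% or more, regardless of how many single replicates reach that level; inconclusive = mean under 30% yet at least half of replicates reach 30%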;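 also: positive control wells lacked labelled fibronectin entirely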
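Assay system: AH1F fibroblasts / Quantity: 10000 cells per well / Medium: DMEM plus 2% serum, read in PBS / Reagent: labelled fibronectin 24 nM / Dosing: single dose, pinned / Times: 1 h cell attachment, overnight exposure to compound and label / Signal: fluorescence, ex 485 nm, em 525 nm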
Starred values were filed as active, the others as inactive; u = inconclusive; x = not tested or not shown; [ ] = remark or other dose.

SMILES	GSIS activator	PDI turbidity	Env fusion inh	ERp5 inh	FN deposition inh
CO[C@@H]1CN(C)C(=O)c2cc(NC(=O)CC(F)(F)F)ccc2OC[C@H](C)N(C(=O)C2CC2)C[C@@H]1C	6	x	x	x	-6
CCCC(O)(CCC)C(=O)NN(C(=O)CCl)c1ccccc1	4	-7	85*	2	-3
CCn1c(SCC(=O)NCCc2ccccc2)nc2c([nH]c3ccccc32)c1=O	2	-3	67*	0	-2
O=C(C[C@H]1C=C[C@H](NS(=O)(=O)c2ccccc2)[C@@H](CO)O1)NCc1ccncn1	5	x	17[16.7 µM]	-5	x
O=C(CCc1ccccc1)NNC(=O)COc1ccccc1Cl	137*	-5	3	-5	9
Cc1ccc(NC(=O)COC(=O)c2cc(-c3cccs3)nn2-c2ccccc2)cc1[N+](=O)[O-]	69*	15	-82	x	3
Cc1ccc(S(=O)(=O)N[C@@H]2CC[C@H](CCn3cc(C4CCCC4)nn3)O[C@H]2CO)cc1	10	x	6[16.7 µM]	0	2
C[C@@H]1CN([C@@H](C)CO)C(=O)c2cc(NC(=O)CCCN(C)C)ccc2O[C@@H]1CN(C)S(=O)(=O)c1cn(C)cn1	12	x	4[16.7 µM]	3	x
Cc1ccc(-c2nc(CS(=O)CC(=O)NC(C)CCc3ccccc3)c(C)o2)cc1 (stereo not given)	-28	8	1	3	21
COc1cccc(C2=NN(C(=O)CCCC(=O)O)C(c3cccs3)C2)c1 (stereo not given)	17	-3	3	-11	17
CCCCCn1c2c(c(=N)c3ccccc31)CCC2	-36	-2	19	4	8
CCCn1c(NC(=O)c2cccc(S(=O)(=O)N3CCCC3)c2)nc2ccccc21	x	1	132*	x	14
Cc1ccc(-c2nc(CSCC(=O)N3CCN(c4ccccn4)CC3)c(C)o2)cc1	-24	x	57*	0	0
Cc1noc(C)c1NC(=O)N(C)C[C@@H]1Oc2ccc(NC(=O)Cc3cn(C)c4ccccc34)cc2C(=O)N([C@@H](C)CO)C[C@@H]1C	6	x	x	-5	x
CCSc1ccc(C(=O)Nc2cccc(C)n2)cc1[N+](=O)[O-]	59*	-1	-1	x	0
CCCC(=O)N1CC2(CCN(CC3CCCC3)CC2)c2c([nH]c3cc(OC)ccc23)[C@H]1CO	-3	x	x	x	x
C[C@H](CO)N1C[C@H](C)[C@@H](CN(C)CC2CC2)Oc2cc(-c3ccc(F)cc3)ccc2S1(=O)=O	x	x	-2[16.7 µM]	-5	x
O=C(OC(C(=O)Nc1ccc(Cl)cc1C(F)(F)F)c1ccccc1)c1c(Cl)cccc1Cl (stereo not given)	x	3	73*	3	-5
CCC(=O)N1CCCc2cc(S(=O)(=O)N3CCN(c4ccccc4F)CC3)ccc21	-23	x	41*	1	3
O=C(N(c1ccccn1)c1ccccn1)C12CC3CC(CC(C3)C1)C2	3	-1	41	-1	-5
C/C(=N\NC(=O)c1ccc(Cn2cc(Br)cn2)o1)c1cccc(NC(=O)C(C)(C)C)c1	-19	-2	-2	x	6
CCC(=O)NC(=S)Nc1cccc(Cl)c1N1CCCCC1	x	2	73*	x	9
O=C(C[C@H]1CC[C@H]2[C@@H](COC[C@H](O)CN2Cc2cccc(-c3ccncc3)c2)O1)N1CCN(c2ccccc2)CC1	-36	x	x	-1	8
CCSc1nnc(NC(=O)c2cccc3ccccc23)s1	15	-13	-5	-9	-5
CCCCCCN1C[C@H](n2cc(COC(=O)c3ccccc3)nn2)[C@@H](O)C[C@@H]1c1ccc(C)cc1	163*	-8	33	2	5
SMILES	GSIS activator	PDI turbidity	Env fusion inh	ERp5 inh	FN deposition inh
CCn1c(SCC(=O)N2CCN(c3ccccc3)CC2)nnc1-c1c[nH]c2ccccc12	-6	x	65*	7	11
O=c1c(Cl)c(Cl)cnn1Cc1nnc(-c2ccccc2Br)o1	19	17	-347	0	39*
N=c1c2c(-c3ccccc3)c(-c3ccccc3)n(Cc3ccco3)c2ncn1CCCn1ccnc1	x	-20	25	-3	13
CNC[C@H]1OCCCC[C@@H](C)Oc2ccc(N)cc2C(=O)N([C@H](C)CO)C[C@H]1C	12	x	-14[16.7 µM]	x	-6
CC(C)CC#Cc1cnc2c(c1)C(=O)N([C@H](C)CO)C[C@@H](C)[C@H](CN(C)Cc1ccc(C(=O)O)cc1)O2	3	x	x	3	x
O=C(Nc1ccc(F)cc1)N1C[C@@H]2[C@H](c3ccccc31)[C@H](CO)N2C(=O)c1ccccc1F	-6	x	x	0	x
Cc1ccc(S(=O)(=O)NCc2csc(C)n2)cc1	16	6	-7	4	2
CCOC(=O)c1oc2cccc(O)c2c1CN(Cc1ccccc1)C(C)=O	x	52*	60*	x	2
CCCNC(=O)N1C[C@H](O)COC[C@@H]2O[C@H](CC(=O)NCc3ccc(Cl)c(Cl)c3)CC[C@H]21	-4	x	-5[16.7 µM]	3	1
O=C(CSc1nc(O)cc(=O)n1-c1ccccc1)Nc1nc2ccccc2s1	-15	8	67*	1	-2
CCOc1ccc(C(=O)O/N=C(\N)c2ccccn2)cc1OCC	87*	-4	-95	-8	x
C[C@@H]1O[C@@H](Oc2c(-c3ccc(O)c(O)c3)oc3cc(O)cc(O)c3c2=O)[C@H](O)[C@H](O)[C@H]1O	-2	73*	8	2	7
Cc1ccc2oc(-c3cccc(NC(=O)Cc4cccs4)c3)nc2c1	65*	0	-73	x	-4
O=C(Nc1ccc(F)cc1F)c1cccc(C(=O)Nc2ccc(F)cc2F)n1	6	6	58*	-3	x
C[C@H](CO)N1C[C@H](C)[C@@H](CN(C)S(=O)(=O)c2ccc(F)cc2)OCCCC[C@H](C)Oc2ccc(NC(=O)Nc3ccc(C(F)(F)F)cc3)cc2C1=O	0	x	57*[16.7 µM]	-1	-5
O=c1[nH]c2cc(Cl)ccc2n(CCNc2ncc(C(F)(F)F)cc2Cl)c1=O	72*	-15	x	x	x
O=C(O)c1ccccc1NCCO	9	-2	-7	4	7
COc1ccccc1S(=O)(=O)Cc1ccc(C(=O)N2CCN(c3cccc(Cl)c3)CC2)o1	x	1	98*	x	-1
CO[C@H]1CN(C)C(=O)c2ccc(NC(=O)Nc3ccc(Cl)cc3)cc2OC[C@H](C)N(C)C[C@@H]1C	-2	x	x	6	5
C[C@H](CO)N1C[C@H](C)[C@H](CN(C)Cc2ccc3c(c2)OCO3)OCCCC[C@H](C)Oc2ccc(NC(=O)Nc3ccc4c(c3)OCO4)cc2C1=O	-27	x	66*[16.7 µM]	-2	7
C[C@H](O)C#Cc1ccc2c(c1)O[C@H](CN(C)C(=O)CN(C)C)[C@H](C)CN([C@H](C)CO)S2(=O)=O	7	x	x	6	x
C[C@H](CO)N1C[C@H](C)[C@H](CN(C)S(C)(=O)=O)Oc2ccc(NS(=O)(=O)c3ccc(F)cc3)cc2C1=O	6	x	-13[16.7 µM]	x	x
CCCC#Cc1cnc2c(c1)C(=O)N([C@H](C)CO)C[C@@H](C)[C@@H](CN(C)C(=O)c1cccc(F)c1)O2	-4	x	13[16.7 µM]	-6	x
C[C@H]1CN([C@@H](C)CO)C(=O)c2cc(NC(=O)c3ccncc3)ccc2O[C@H]1CN(C)S(C)(=O)=O	3	x	-8[16.7 µM]	7	1

Screening results (PubChem)
